{
  "source": "ChEMBL document CHEMBL4346679",
  "about": "“N, N', N″-trisubstituted guanidines: Synthesis, characterization and evaluation of their leishmanicidal activity” (Eur J Med Chem, 2019)",
  "key": {"[1]": {"test": "Safety index, ratio of CC50 for mouse peritoneal macrophage to IC50 for promastigote stage of Leishmania amazonensis MPRO/BR/1972/M1841-LV-79", "assay_type": "toxicity", "conditions": "read-out: Ratio CC50/IC50"}, "[2]": {"test": "Toxicity in Balb/c mouse infected with promastigote stage of Leishmania amazonensis MPRO/BR/1972/M1841-LV-79 assessed as change in body weight at 2 mg/kg, ip administered once daily for 15 days measured during compound dosing", "assay_type": "organism-based", "conditions": "in vivo, 360 h"}, "[3]": {"system": "Leishmania amazonensis", "test": "Antileishmanial activity against promastigote stage of Leishmania amazonensis MPRO/BR/1972/M1841-LV-79 infected in Balb/c mouse assessed as reduction in volume of foot lesions at 2 mg/kg, ip administered once daily for 15 days measured every 5 days during compound dosing by caliper method", "assay_type": "functional, organism-based", "outline": "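Infected BALB/c mice (5 per group) were dosed daily ip for 15 days, starting six weeks after footpad inoculation: 0.13 or 0.25 mg/kg/day, AmpB 2 mg/kg/day, or PBS. Foot lesion thickness was measured with a dial caliper every 5 days.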"}, "[4]": {"system": "Leishmania amazonensis", "test": "Antileishmanial activity against promastigote stage of Leishmania amazonensis MPRO/BR/1972/M1841-LV-79 infected in Balb/c mouse assessed as decrease in plasma alkaline phosphatase level at 2 mg/kg, ip administered once daily for 15 days measured post-last dose", "assay_type": "organism-based", "conditions": "in vivo, 360 h", "outline": "(§1)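 Female BALB/c mice (4 weeks old, 5 per group) were infected in the left hind footpad with 1 × 10^7 parasites/mL of infective promastigotes. After six weeks they received daily ip doses for 15 days: 0.13 or 0.25 mg/kg/day (from DMSO stock in PBS, 0.1% DMSO), AmpB 2 mg/kg/day in sterile water, or PBS. Controls were untreated infected and uninfected mice. At end of treatment, plasma bilirubin, AST, ALT, ALP, urea and creatinine were measured with commercial kits.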"}, "[5]": {"test": "Renal toxicity in Balb/c mouse infected with promastigote stage of Leishmania amazonensis MPRO/BR/1972/M1841-LV-79 assessed as change in plasma urea level at 2 mg/kg, ip administered once daily for 15 days measured post-last dose", "assay_type": "organism-based", "conditions": "in vivo, 360 h", "outline": "as §1"}, "[6]": {"test": "Cytotoxicity against mouse peritoneal macrophages assessed as decrease in cell viability after 24 hrs by MTT assay", "assay_type": "cell-based, Peritoneal macrophage", "outline": "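Peritoneal macrophages (1 × 10^5/well) in RPMI 1640 with 10% FBS, 25 mM HEPES and 2 mM L-glutamine were pre-incubated 4 h. They were then exposed to compounds for 24 h at 37 °C, 5% CO2. Viability was read by MTT; CC50 determined.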"}, "[7]": {"system": "Leishmania amazonensis", "test": "Antileishmanial activity against Leishmania amazonensis MPRO/BR/1972/M1841-LV-79 amastigotes infected in mouse peritoneal macrophages assessed as reduction in number of intracellular amastigotes at 25 uM after 72 hrs by Giemsa staining-based microscopic method relative to control", "assay_type": "functional", "design": "scale not given: the % may be the effect or the level left", "outline": "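Infected peritoneal macrophages were treated with 25 µM of each compound, pentamidine or AmpB for 72 h. The infection index (% infected macrophages × amastigotes per infected macrophage) was compared with untreated infected cells. Data are given as mean ± SD.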"}, "[8]": {"system": "Leishmania amazonensis", "test": "Antileishmanial activity against Leishmania amazonensis MPRO/BR/1972/M1841-LV-79 amastigotes infected in mouse peritoneal macrophages assessed as parasite growth inhibition after 24 hrs by Giemsa staining-based microscopic method", "assay_type": "functional, organism-based", "conditions": "MPRO/BR/1972/M1841-LV-79, 24 h", "outline": "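Peritoneal macrophages (3 × 10^5/well on coverslips, RPMI 1640 + 10% FBS) adhered 4 h at 37 °C, 5% CO2, then infected with stationary-phase promastigotes at 5:1 for 4 h. After washing, cells were cultured 18 h, then treated 24 h with compounds or reference drugs. Cells were methanol-fixed and Giemsa-stained. Infection index = % infected macrophages × mean amastigotes per infected cell. IC50 was fitted by regression.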"}, "[9]": {"system": "Leishmania amazonensis", "test": "Antileishmanial activity against promastigote stage of Leishmania amazonensis MPRO/BR/1972/M1841-LV-79 assessed as parasite growth inhibition after 72 hrs by MTT assay", "assay_type": "functional, organism-based", "conditions": "MPRO/BR/1972/M1841-LV-79, 72 h", "outline": "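Promastigotes at 1 × 10^7/mL in LIT + 10% FBS were exposed 72 h at 28 °C to ten concentrations, 0.5–100 µM (final DMSO 0.1%). Viability was read by MTT, with formazan dissolved in SDS-HCl and absorbance at 570 nm. Run in triplicate; IC50 from nonlinear regression.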"}, "[10]": {"test": "Safety index, ratio of CC50 for mouse peritoneal macrophages to IC50 for Leishmania amazonensis MPRO/BR/1972/M1841-LV-79 amastigotes infected in mouse peritoneal macrophages", "assay_type": "toxicity", "conditions": "read-out: Ratio CC50/IC50"}, "[11]": {"system": "Leishmania amazonensis", "test": "Antileishmanial activity against promastigote stage of Leishmania amazonensis MPRO/BR/1972/M1841-LV-79 infected in Balb/c mouse assessed as decrease in plasma alanine aminotransferase level at 2 mg/kg, ip administered once daily for 15 days measured post-last dose", "assay_type": "functional, organism-based", "outline": "as §1"}, "[12]": {"system": "Leishmania amazonensis", "test": "Antileishmanial activity against promastigote stage of Leishmania amazonensis MPRO/BR/1972/M1841-LV-79 infected in Balb/c mouse assessed as reduction in parasitic load at 2 mg/kg, ip administered once daily for 15 days by limiting dilution method relative to control", "assay_type": "functional", "design": "scale not given: the % may be the effect or the level left", "outline": "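Footpad-infected female BALB/c mice (1 × 10^7 parasites/mL promastigotes; 5 per group) were treated from six weeks post-infection. Dosing was daily ip for 15 days: 0.13 or 0.25 mg/kg/day (PBS, 0.1% DMSO), AmpB 2 mg/kg/day, or PBS vehicle. Skin-lesion parasite burden was quantified after treatment by limiting dilution and compared with untreated infected mice. Data are mean ± SD.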"}, "[13]": {"system": "Leishmania amazonensis", "test": "Antileishmanial activity against promastigote stage of Leishmania amazonensis MPRO/BR/1972/M1841-LV-79 infected in Balb/c mouse assessed as decrease in plasma aspartate aminotransferase level at 2 mg/kg, ip administered once daily for 15 days measured post-last dose", "assay_type": "functional, organism-based", "outline": "as §1"}, "[14]": {"test": "Renal toxicity in Balb/c mouse infected with promastigote stage of Leishmania amazonensis MPRO/BR/1972/M1841-LV-79 assessed as change in plasma creatinine level at 2 mg/kg, ip administered once daily for 15 days measured post-last dose", "assay_type": "organism-based", "conditions": "in vivo, 360 h", "outline": "as §1"}, "[15]": {"system": "Leishmania amazonensis", "test": "Antileishmanial activity against promastigote stage of Leishmania amazonensis MPRO/BR/1972/M1841-LV-79 infected in Balb/c mouse assessed as increase in plasma bilirubin level at 2 mg/kg, ip administered once daily for 15 days measured during compound dosing", "assay_type": "functional, organism-based"}},
  "note": "pIC50: −log10 of the molar value. The source made the active and inactive calls. The rule behind the calls is not given here.",
  "data": [
    {"smiles": "C[C@@H]1[C@H](O)[C@@H](C)/C=C/C=C/C=C/C=C/C=C/C=C/C=C/[C@H](O[C@@H]2O[C@H](C)[C@@H](O)[C@H](N)[C@@H]2O)C[C@@H]2O[C@](O)(C[C@@H](O)C[C@@H](O)[C@H](O)CC[C@@H](O)C[C@@H](O)CC(=O)O[C@H]1C)C[C@H](O)[C@H]2C(=O)O", "note": "[AMPHOTERICIN B]", "values": [
      {"measurement": "selectivity ratio", "setting": "[1]", "value": 7.2},
      {"measurement": "Activity", "setting": "[2]", "value": "Non-Toxic"},
      {"measurement": "Activity", "setting": "[3]", "value": "Active"},
      {"measurement": "Activity", "setting": "[4]", "value": "Active"},
      {"measurement": "Activity", "setting": "[5]", "value": "Non-Toxic"},
      {"measurement": "CC50 at 24 h", "setting": "[6]", "value": 23.1, "unit": "µM"},
      {"measurement": "Activity", "setting": "[7]", "value": 84, "unit": "%"},
      {"measurement": "pIC50", "setting": "[8]", "value": 5.31},
      {"measurement": "pIC50", "setting": "[9]", "value": 5.49},
      {"measurement": "selectivity ratio", "setting": "[10]", "value": 4.7},
      {"measurement": "Activity", "setting": "[11]", "value": "Active"},
      {"measurement": "Activity", "setting": "[12]", "value": 41, "unit": "%"},
      {"measurement": "Activity", "setting": "[13]", "value": "Active"},
      {"measurement": "Activity", "setting": "[14]", "value": "Non-Toxic"},
      {"measurement": "Activity", "setting": "[15]", "value": "Active"}
    ]}
  ]
}
